The whole screen tested about 310,000 compounds, of which about 1,400 (0.45%) were called active. This is one part of a sample in which actives are shown more often than they occur.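 Rule for the calls: active = calcium response B-score plate-corrected fluorescence ratio at least 3 library SD, with starting fluorescence B-score inside 5 SD; inactive = the rest.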

Sequence of Mas-related G-protein coupled receptor member X1 (Homo sapiens) (Q96LB2 whole entry, looked up): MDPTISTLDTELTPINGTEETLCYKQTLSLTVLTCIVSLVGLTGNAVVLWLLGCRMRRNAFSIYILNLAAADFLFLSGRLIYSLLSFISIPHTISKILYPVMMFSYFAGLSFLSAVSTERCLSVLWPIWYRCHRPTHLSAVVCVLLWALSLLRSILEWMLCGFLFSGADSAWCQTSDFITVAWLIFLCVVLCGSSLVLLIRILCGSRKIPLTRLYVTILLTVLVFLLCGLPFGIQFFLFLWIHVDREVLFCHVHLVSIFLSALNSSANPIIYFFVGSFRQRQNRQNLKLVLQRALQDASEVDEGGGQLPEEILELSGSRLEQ

The test deals with Mas-related G-protein coupled receptor member X1 (Homo sapiens) (UniProt Q96LB2). The test can be described thus: MrgX1 activation via calcium signaling – HEK293 cells, Fluo-4 calcium flux, primary screen (AID 588627).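 For B-score: B-score of the peak-minus-trough calcium fluorescence change over baseline.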 The note with it: Fluo-4 calcium fluorescence, agonist mode, at 10 µM; hits give high values. The procedure, abridged:
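Material: HEK293 cells stably expressing human MrgX1 receptor | Quantity: 15,000 cells per well | Times: Cells plated overnight, dye loaded 0.5 h 37 °C, 0.5 h room temperature | Measured by: Kinetic Fluo-4 NW fluorescence of intracellular calcium | Control set: Positive and negative controls per plate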
(A change in cytosolic calcium serves as a functional read-out for many receptors and channels.)
Turning to `CC(C)CCN1NC2(CCC(C)CC2)NC1=S` (stereo unspecified), the B-score entry is “inactive”.

Consider `COc1ccc(C2(O)C(=O)Nc3ccccc32)cc1` (stereo unspecified), for which the B-score result is “inactive”.

With `CN(C)c1ccc(/C=C2\NC(=S)N(Cc3ccccc3)C2=O)cc1`, the B-score was 49.1 (active).

On to `O=c1nc2s/c(=C\c3ccco3)c(=O)n2nc1Cc1ccccc1`, for which the B-score result was “inactive”.

For `CC1CCCN(S(=O)(=O)c2ccc(C(=O)Nc3nnc(-c4ccncc4)o3)cc2)C1` (stereo unspecified), the B-score result is “inactive”.

For the molecule `CCCCn1c(N)c(N(CCOC)C(=O)c2cccc(S(=O)(=O)N3CCCCC3)c2)c(=O)[nH]c1=O`, the B-score entry is “inactive”.

Turning to `Cn1c(=O)c2cc(S(=O)(=O)NCCC(=O)Nc3ccc(F)cc3F)ccc2n(C)c1=O`, the B-score result was “inactive”.

Turning to `Cn1c2ccccc2c(=O)c2c(=O)n(Cc3ccco3)c(COc3ccccc3)nc21`, the B-score entry was “inactive”.

For `COc1cccc(CN(C)CC(O)COC(c2ccccc2)c2ccccc2C)c1` (stereo unspecified), the B-score entry is “inactive”.

Consider `Cc1c(C(=O)Nc2ccccc2)sc2nc3n(c(=O)c12)CCCCC3`, for which the B-score entry is “inactive”.

As to `O=C(COC(=O)CNS(=O)(=O)c1ccccc1)NC12CC3CC(CC(C3)C1)C2`, the B-score result is “inactive”.

For the molecule `CCCOc1ccc(C2c3c(oc4cc(C)c(C)cc4c3=O)C(=O)N2CCCN2CCOCC2)cc1` (stereo unspecified), the B-score result is “inactive”.

For `COc1ccccc1/C=C/CN1CCC(CO)(Cc2ccccc2)CC1`, the B-score result is “inactive”.

Turning to `Cc1cc(C)cc(OCC(=O)NC(C)c2ccccc2)c1` (stereo unspecified), the B-score result was “inactive”.

Consider `O=C(Nc1cccc(Cl)c1)Nc1ccccc1NS(=O)(=O)c1cccs1`, for which the B-score result is “inactive”.

Consider `Cc1ccnc(N2CCCC(C(=O)NC3CC3)C2)n1` (stereo unspecified), for which the B-score result is “inactive”.

`CC1=NN(c2ccccc2)C(=O)C1C(=O)c1ccc([N+](=O)[O-])cc1` (stereo unspecified): the B-score result was “inactive”.

With `Cc1ccccc1NC(=O)Cn1cc(C(=O)C2CC2)c2ccccc21`, the B-score entry was “inactive”.

Regarding `CC(=O)NCC(O)c1ccc([N+](=O)[O-])cc1` (stereo unspecified), the B-score entry is “inactive”.

For the molecule `CCN(CC)C(=O)C1CCC(C)(C(=O)O)C1(C)C` (stereo unspecified), the B-score result is “inactive”.

For the molecule `O=[N+]([O-])c1ccc(F)cc1Oc1nc(-c2cccnc2)nc2ccccc12`, the B-score result was “inactive”.

Turning to `O=C(NC1CCCCC1)c1ccc(-c2ccc(Cl)cc2)o1`, the B-score entry was “inactive”.

With `CCN(C(=O)CN1C(=O)/C(=C/c2ccc(F)cc2)SC1=S)C1CCS(=O)(=O)C1` (stereo unspecified), the B-score result is “inactive”.

With `CCCc1[nH]nc2c1C(c1ccc(OC(=O)c3ccco3)cc1)C(C#N)=C(N)O2` (stereo unspecified), the B-score entry is “inactive”.

On to `COc1cc(/C=C(\C#N)c2nc3c(s2)CC(C)CC3)ccc1O` (stereo unspecified), for which the B-score entry is “inactive”.

Take `O=C(CSc1nnc(-c2c[nH]c3ccccc23)n1-c1ccc(F)cc1)NCc1ccco1`: the B-score result was “inactive”.

As for `Cc1cccc(N(C)C(=O)CN2C(=O)COc3ccc(S(=O)(=O)N4CCCCCC4)cc32)c1`, the B-score was 46.3 (active).

On to `CCCCc1nc(SCC(=O)Nc2nnc(C(C)C)s2)n[nH]1`, for which the B-score result was “inactive”.

Take `O=C(CCN1CCN(C/C=C/c2ccccc2)CC1)Nc1ccccc1Cl`: the B-score entry is “inactive”.

`CCN(CC)C(=O)C(=O)Nc1cccc(Br)c1`: the B-score entry was “inactive”.

As to `CCc1noc(C)c1C(=O)Nc1nc(-c2ccccc2)cs1`, the B-score entry was “inactive”.

As to `CN(CCOc1ccc(Br)cc1)CC(=O)Nc1cccc(S(=O)(=O)NC2=NCCC2)c1`, the B-score result is “inactive”.

Consider `Cc1c(C)c2c(OCC(=O)N[C@@H](C(=O)O)c3ccccc3)cc3c(c2oc1=O)CCC(C)(C)O3`, for which the B-score was 43.9 (active).

With `Cc1ccc(NS(=O)(=O)c2cc3c(cc2C)NC(=O)CO3)cc1`, the B-score result is “inactive”.

With `CCNc1nc(-c2cc3ccccc3o2)cs1`, the B-score result was “inactive”.

On to `CCCCN1C(N)=NC[C@@H]1CC1CCCCC1`, for which the B-score is 36.9 (active).

For the molecule `CCCCN1C(N)=NC[C@@H]1Cc1ccccc1`, the B-score result is “inactive”.

Consider `O=C1Cc2ccccc2Sc2ccc(Cl)cc21`, for which the B-score is 28.3 (active).

As for `O=C(N/N=C/c1cc(Br)c(O)c([N+](=O)[O-])c1)C(O)(c1ccccc1)c1ccccc1`, the B-score result was “inactive”.

Take `CCN(CC)c1ccc(C(=O)Nn2c(C)nc3ccccc3c2=O)cc1`: the B-score result was “inactive”.

Consider `NS(=O)(=O)c1ccc(NC(=O)COC(=O)C2(c3ccc(F)cc3)CCCC2)cc1`, for which the B-score result was “inactive”.

Turning to `CCOC(=O)/C=c1\s/c(=C\c2ccc(C#N)cc2)c(=O)n1CC(=O)Nc1cccc(C)c1C`, the B-score result is “inactive”.

In the case of `O=C(Nc1cccc(F)c1)c1coc(=O)c(Br)c1`, the B-score result is “inactive”.

Consider `c1ccc2c(CSCc3nc4ccccc4[nH]3)cccc2c1`, for which the B-score result was “inactive”.

On to `COC(=O)c1ccc(COC(=O)C2CCN(S(=O)(=O)c3c(Cl)cccc3Cl)CC2)o1`, for which the B-score was 28.7 (active).

With `O=C(CSC1=NS(=O)(=O)c2cc(F)ccc2N1)Nc1ccccc1F`, the B-score entry was “inactive”.

For `COc1ccc(OC)c(NC(=O)c2ccc3c(c2)C(=O)N(c2ccc(OC(C)=O)cc2)C3=O)c1`, the B-score result was “inactive”.

Take `O=C(Cn1ccc2cc(S(=O)(=O)N3CCCC3)ccc21)NCc1ccccc1`: the B-score result is “inactive”.

Regarding `COc1cccc(CNC(=O)c2nnn(CC(=O)Nc3cc(C)ccc3C)c2N)c1`, the B-score entry was “inactive”.

Regarding `COc1ccc(-c2ccnc(SCC(=O)N3CCOCC3)n2)cc1`, the B-score entry was “inactive”.

As for `COc1cc2c3c(c1)/C(=C1/SC(=S)NC1=O)C(=O)N3C(C)(C)C=C2C`, the B-score entry is “inactive”.

Regarding `COc1ccc2[nH]cc(CCN3C(=O)c4ccc(C(=O)O)cc4C3=O)c2c1`, the B-score entry was “inactive”.

As for `O=C(NCC(=O)N1CCCC(C(F)(F)F)C1)c1ccccc1F` (stereo unspecified), the B-score entry was “inactive”.

As for `O=C(CN1CCC(O)(c2ccccc2)CC1)Nc1ccc2c(c1)OCCO2`, the B-score result was “inactive”.

As for `O=C(O)c1ccc(/C=C2\SC(=S)N(NC(=O)c3ccc(Br)cc3)C2=O)cc1`, the B-score result was “inactive”.

For the molecule `CN1CCN(/N=C/c2ccc(-c3ccc([N+](=O)[O-])cc3)o2)CC1`, the B-score was 31.5 (active).

Regarding `CCOc1ccc(Br)cc1CSC(=N)N`, the B-score result was “inactive”.

As for `CCS(=O)(=O)c1cc([N+](=O)[O-])c(Sc2ccccc2N)s1`, the B-score result is “inactive”.

`CN(C)c1ccnc2sc(C(=O)c3ccccc3)c(N)c12`: the B-score result was “inactive”.

Take `CN(Cc1nc2ccccc2c(=O)[nH]1)Cc1cc(=O)oc2ccc3ccccc3c12`: the B-score entry is “inactive”.

With `CCOC(=O)c1nnn(CC(=O)Nc2cccc(F)c2)c1C(=O)OCC`, the B-score entry was “inactive”.

In the case of `O=C(CC(O)(C(F)(F)F)C(F)(F)F)Nc1ccc(Cl)c(Cl)c1`, the B-score was 38.4 (active).

As to `CC(C)=CCc1c(O)c(CC=C(C)C)c2occ(-c3ccc(O)cc3)c(=O)c2c1O`, the B-score was 29.8 (active).

For `Cc1ccc(N=C2SCCCN2C(=O)c2cccc(N3C(=O)CCC3=O)c2)cc1Cl`, the B-score entry was “inactive”.

Regarding `CN(C(=O)CN(CCO)CC(=O)N(C)C(C)(C)Cc1ccccc1)C(C)(C)Cc1ccccc1`, the B-score is 44.7 (active).

On to `Cc1nn(C)c(C)c1C(C)NC(=O)c1ccc(OC2CCN(Cc3ccccn3)CC2)cc1` (stereo unspecified), for which the B-score entry was “inactive”.

Consider `C#CCOc1ccc(/C=C2/C(=O)NN(c3ccccc3)C2=O)cc1OC`, for which the B-score result is “inactive”.

For the molecule `Cc1c2cnn(CC(=O)NCCCN3CC(C)CC(C)C3)c(=O)c2c(C)n1Cc1ccc(Cl)cc1` (stereo unspecified), the B-score result is “inactive”.

For the molecule `COc1ccccc1NC(=O)C1=C(C)Nc2nnnn2C1c1cccc(Br)c1` (stereo unspecified), the B-score entry was “inactive”.

With `COCOc1cc(O)c(C(=O)/C=C/c2ccc(OCOC)c(OCOC)c2)c(OCOC)c1`, the B-score result was “inactive”.

`Cc1ncoc1C(=O)N1CCCC(C(=O)c2ccc3c4c(cccc24)CC3)C1` (stereo unspecified): the B-score entry was “inactive”.

In the case of `Cc1ccc(-n2[nH]c(C)c(/C=N/N3C(=O)c4cccc5cccc(c45)C3=O)c2=O)cc1`, the B-score is 104 (active).

As for `CCN(CC)S(=O)(=O)c1ccc(N2CCCC2)c(NS(=O)(=O)c2cccs2)c1`, the B-score result is “inactive”.

For `CCc1cccc(C)c1NC(=O)COC(=O)Cc1ccsc1`, the B-score entry is “inactive”.

With `COc1ccc(C(=O)NC(=S)NNC(=O)c2c(-c3ccccc3)noc2C)cc1`, the B-score is 123 (active).

Consider `O=C(Nc1nnc(-c2ccccc2)o1)c1cc(-c2cccs2)nc2ccccc12`, for which the B-score was 26.9 (active).

Regarding `Cc1cc(NC(=O)CSc2nnnn2-c2ccc(F)cc2)no1`, the B-score entry was “inactive”.

As for `C/C(=C\c1ccco1)C1Nc2cccc3cccc(c23)N1`, the B-score result is “inactive”.

As to `CC(C[N+](C)(C)C)OC(N)=O` (stereo unspecified), the B-score is 36.5 (active).

Consider `COc1ccc(Nc2nc(-c3cccnc3)nc3ccccc23)cn1`, for which the B-score is 38.4 (active).

As to `O=[N+]([O-])/C=C/c1ccc2c(ccn2Cc2ccccc2)c1`, the B-score was 37.8 (active).

As to `COc1ccc(-c2cc(C(=O)NC(Cc3c[nH]c4ccccc34)C(=O)O)c(C)o2)cc1OC` (stereo unspecified), the B-score entry is “inactive”.

As to `COc1ccc2c(c1)SC(C)CC2=O` (stereo unspecified), the B-score entry was “inactive”.

On to `CCN1/C(=C/c2ccc3ccc(C)cc3[n+]2CC)Sc2ccccc21`, for which the B-score was 123 (active).

Take `CC(=O)c1ccc(N=C2SCCCN2C(=O)C2CCCCC2)cc1`: the B-score entry is “inactive”.

On to `COc1ccc(C2c3ccc(O)cc3Oc3ncn(CCCO)c(=N)c32)cc1OC` (stereo unspecified), for which the B-score entry was “inactive”.

For `CCN(CC(=O)NC(=O)NCc1ccccc1)Cc1nc2ccccc2c(=O)[nH]1`, the B-score entry was “inactive”.

In the case of `CCOc1ccc(S(=O)(=O)N2CCC(C(=O)OCc3ccc(OC)cc3)CC2)cc1`, the B-score result is “inactive”.

In the case of `O=C(NNC(=S)NCc1ccco1)C(c1ccccc1)c1ccccc1`, the B-score result is “inactive”.

As to `Cc1c(C)c2c(OCC(=O)NCCCO)cc3c(c2oc1=O)CCC(C)(C)O3`, the B-score entry was “inactive”.

With `CCN(CC)S(=O)(=O)c1ccc(N2CC(C(=O)NCc3cccnc3)CC2=O)cc1` (stereo unspecified), the B-score entry is “inactive”.

Consider `CCOC(=O)CCc1c(C)c(C#N)c2[nH]c3ccccc3n2c1=O`, for which the B-score entry is “inactive”.

In the case of `COc1cc(/C=C2/SC(=S)N(Cc3ccccc3)C2=O)cc(OC)c1O`, the B-score result was “inactive”.

For `CCCCN(C(=O)CCNC(=O)NC12CC3CC(CC(C3)C1)C2)c1c(N)n(CCCC)c(=O)[nH]c1=O`, the B-score entry is “inactive”.

For the molecule `CCS(=O)(=O)n1nc(-c2ccc(OC)cc2)nc1SC`, the B-score entry was “inactive”.

Consider `O=C(COC(=O)c1cccc(Cl)c1)Nc1ccc2[nH]c(=O)[nH]c2c1`, for which the B-score entry was “inactive”.

With `CC[n+]1cc(C)ccc1/C=C/c1ccc(N(C)C)cc1`, the B-score was 27.3 (active).

Regarding `COC(=O)c1cn(CC(=O)NCc2cccs2)c2ccccc12`, the B-score entry is “inactive”.

On to `O=C(CCN1CCc2ccccc2C(O)(c2ccccc2)C1)c1ccc2c(c1)OCCO2` (stereo unspecified), for which the B-score was 29.6 (active).

For the molecule `Cc1ccc(-n2cc(CN(C)Cc3nccn3C)c(-c3cccc(C)c3)n2)cc1`, the B-score entry was “inactive”.

Regarding `COc1ccc2c(c1)OC(O)(C(F)(F)C(F)F)CC2=O` (stereo unspecified), the B-score was 79.7 (active).

The record behind these values is PubChem BioAssay AID588627 (Johns Hopkins Ion Channel Center, 2011).
